Only some compounds are listed: those with a hit (about 2.6% of all), similar ones and a draw of the others.
5HT1E ag – 5-HT1E receptor agonists, primary screen, cell-based, HTS. activation, % at 6 µM. CHO 5-HT1E Ga15 NFAT-bla reporter, FRET; 0% DMSO wells, 100% control agonist wells. hit rate 0.69% among 65,000. AID 574, 2007;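 active = activation above a set limit, the screen-wide mean activation plus 3 SD, cut at about 8.5% in these data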;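 note: 100% = positive control agonist at 1 µM giving full maximal response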
Target sequence (P28566 whole entry, looked up): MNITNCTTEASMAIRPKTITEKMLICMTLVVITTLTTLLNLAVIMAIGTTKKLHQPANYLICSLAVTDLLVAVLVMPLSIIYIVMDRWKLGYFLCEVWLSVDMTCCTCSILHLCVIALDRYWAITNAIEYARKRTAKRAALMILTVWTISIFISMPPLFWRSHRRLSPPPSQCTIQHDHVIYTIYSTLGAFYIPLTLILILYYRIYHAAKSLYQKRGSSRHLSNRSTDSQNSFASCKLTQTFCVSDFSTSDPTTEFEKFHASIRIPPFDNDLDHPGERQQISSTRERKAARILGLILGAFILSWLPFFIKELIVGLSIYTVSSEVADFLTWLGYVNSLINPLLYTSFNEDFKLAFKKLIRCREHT
HTR1A agonist – human 5-HT1a receptor agonists, primary screen, cell-based, CHO, Ga15 NFAT-bla reporter | activation, % at 10 µM | 5-hydroxytryptamine receptor 1A (Homo sapiens), P08908 | AID 567, 2006 | hit rate 0.56% among 65,000 | CHO 5-HT1a Ga15 NFAT-bla reporter, FRET ratio; 0% basal, 100% maximal reference agonist;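 active = activation above the screen-wide mean activation plus 3 SD, cut at about 19% in these data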;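 note: 0% = DMSO wells and 100% = 5-CT at EC100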
S1P3 agonist – human S1P3 receptor agonists, primary screen, cell-based, primary and confirmation, NFAT-BLA reporter; S1P3 NFAT-BLA reporter cells, agonism, FRET ratio; relative to 1 µM S1P, basal subtracted; hit rate 0.1% among 60,000; Sphingosine 1-phosphate receptor 3 (Homo sapiens), Q99500; AID 373, 2006; activation, % at 4.5 µM;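 active = activation above the screen-wide mean plus 3 SD, cut at about 4.5% in these data, passing the limit was not always enough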
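Assay system: CHO cells stably expressing human S1P3, Gα16 and NFAT-β-lactamase reporter. Timing: overnight plating, 4 h compound 37 °C, 2 h substrate RT. Signal: β-lactamase FRET emission ratio 460/535 nm. Measure: percent activation versus median 1 µM S1P response, basal-subtracted, per plate. Repeats: primary screen single test, confirmation screen in triplicate.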
5HT1a antag – human 5-HT1a receptor antagonists, primary screen, cell-based, CHO, Ga15 NFAT-bla reporter. 5-hydroxytryptamine receptor 1A (Homo sapiens), P08908. CHO 5-HT1a Ga15 NFAT-bla reporter, antagonist mode. inhibition, % at 10 µM. hit rate 0.68% among 62,000;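 active = inhibition above the mean of all tested compounds plus 3 SD, cut at about 43% in these data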;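 note: receptor stimulated by 5-CT agonist at 100 nM near EC80; beta-lactamase reporter measured by ratiometric fluorescence of a cleavable substrate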
5HT1E antag – 5-HT1E receptor antagonists, primary screen, cell-based, HTS | CHO 5-HT1E Ga15 NFAT-bla reporter, FRET, antagonist | inhibition, % at 6 µM | hit rate 0.99% among 65,000 | AID 571, 2007;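 active = inhibition above a set limit, the mean inhibition across every tested compound plus 3 SD, cut at about 29% in these data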;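 note: signal is the 460 over 535 nm emission ratio of beta-lactamase substrate; 0% = agonist plus DMSO wells and 100% = wells without agonist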
The depositor's hits bear a star; . = no result shown.

SMILES	5HT1E ag	HTR1A agonist	S1P3 agonist	5HT1a antag	5HT1E antag
Nc1c(C(=O)NC2CCCC2)c2nc3ccccc3nc2n1/N=C/c1cccnc1	0	0	2	-22	-16
Cc1ccc(Cn2c(Sc3nnc(C)s3)nc3c2c(=O)[nH]c(=O)n3C)cc1	0	-1	-1	-4	41*
CC(C)(C)c1csc(NC(=O)c2ccc(Cl)s2)n1	-1	-1	0	35	19
CCOc1ccc(NC(=O)c2oc3ccccc3c2NC(=O)C(C)C)cc1	0	-2	-1	-24	3
CC(=O)c1cc2c(cc1NC(=O)c1cc(C)nn1-c1ccccc1)OCO2	1	24*	-1	17	9
NC(=O)c1cc2ccc(O)cc2oc1=NCc1ccccc1	26*	86*	3	-207	-22
Cc1cccc(N2CCN(C(=O)c3ccc(Cl)c(S(=O)(=O)NCc4ccco4)c3)CC2)c1C	16*	4	-2	7	8
O=C(c1cnc2sccn2c1=O)N(Cc1ccccc1)c1ccccn1	0	27*	0	-6	-6
CC1(C)CC(=O)c2cc(OCC(=O)NCCCN3CCN(c4ccccc4F)CC3)ccc2O1	9.6*	5	-1	28	5
Cc1cc(C)n(Cc2ccc(C(=O)NCCC3=CCCCC3)o2)n1	-1	65*	-1	.	5
CCOC(=O)C1=C(C)NC(=O)NC1c1ccc(OCC(=O)OC)c(OC)c1 (stereo not given)	1	0	-1	2	1
O=C(COC(=O)c1cc(S(=O)(=O)N2CCOCC2)ccc1Cl)Nc1ccc2c(c1)OCO2	0	1	6	-6	2
O=C(O)CN1C(=O)Nc2ccc(Br)cc2C1c1ccccc1 (stereo not given)	-3	-3	.	-3	32*
Cc1cc(C(=O)CSc2nc(N)cc(N)n2)c(C)n1CCc1ccc(F)cc1	0	3	0	-10	4
Cn1cc(C(=O)NCCc2ccccc2)c(=O)c2cc(S(=O)(=O)N3CCOCC3)ccc21	77*	-2	0	-3	5
Cc1nnc(SC(=O)N2c3ccccc3Sc3ccccc32)s1	0	-1	0	74*	24
CCOc1ccccc1C(=O)Nc1ccc2nc(N3CCN(c4ncccn4)CC3)cc(C)c2c1	5	5	.	-5	5
O=C(c1c(F)cccc1F)N1CCN(c2cccc(C(F)(F)F)c2)CC1	0	1	-1	7	0
Fc1ccc2[nH]c3c(N4CCN(c5ccccc5)CC4)ncnc3c2c1	1	4	-6	.	23
Cc1c(C(=O)OCCOC(C)C)[nH]c2c1C(=O)CC(C)(C)C2	1	2	-1	0	9
Brc1ccc(CSc2nnc(-c3ccccn3)n2Cc2ccco2)cc1	-1	-1	.	65*	27
CCC(=O)N1CCc2cc(S(=O)(=O)N3CCN(C(=O)c4ccco4)CC3)ccc21	1	0	.	-6	4
Cc1ccc(CCP(=O)(O)CN2CCCCC2)cn1	-1	-3	1	-11	-2
COC(=O)c1[nH]c2c(c1C)C(=O)CC(c1cccs1)C2 (stereo not given)	0	-4	-1	39	57*
CC(=O)c1ccc(N2CCN(C(=O)c3ccc(OCc4c(C)noc4C)cc3)CC2)cc1	0	-2	1	-2	5
CNC(=O)c1ccc(-c2sc3nc(N4CCOCC4)c4c(c3c2N)CCCC4)o1	2	4	0	6	32*
N#CCSc1nc2cc(C(=O)N3CCC(C(N)=O)CC3)ccc2c2nc3ccccc3n12	-1	-2	1	8	53*
CN1CCN(c2nc(-c3cccs3)cc(C(F)(F)F)n2)CC1	1	9	.	-7	-2
O=C1c2[nH]nc(-c3ccccc3O)c2C(c2ccccc2F)N1Cc1ccco1 (stereo not given)	0	5	-1	43*	-2
O=C1CSC(c2ccccc2F)N1c1cc(Cl)ccc1O (stereo not given)	-1	-2	0	8	30*

Screening data as filed in PubChem.
